# ChEMBL document CHEMBL4229537, “Synthesis and bioactivities evaluation of l-pyroglutamic acid analogues from natural product lead” (Bioorg Med Chem, 2018)
# How the values were obtained:
# Phytophthora infestans [1] = assay: Antifungal activity against Phytophthora infestans; type: functional, organism-based
# How it was run: (§1)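 Zoospore release assay: compounds mixed with zoosporangia, held at 4 °C in darkness for 4 h; screened at 100 µg/mL. Solvent negative, azoxystrobin positive control. Release scored once control release reached 90%. Inhibition (%) = (P0−P1)/P0×100. EC50 determined for compounds exceeding 50% inhibition. Means ± SD of three independent experiments.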
# [2] = tested on: Pseudoperonospora cubensis; assay: Antifungal activity against Pseudoperonospora cubensis; type: functional, organism-based
# Ralstonia solanacearum = assay: Antibacterial activity against Ralstonia solanacearum at 2 mg/ml after 4 to 10 hrs by filter paper dispersion method; type: functional; details: read-out: IZ
# Phytophthora infestans [3] = assay: Antifungal activity against Phytophthora infestans assessed as inhibition of zoospore release at 100 ug/ml after 4 hrs relative to control; type: functional; how it was run: as §1
# Phytophthora infestans [4] = assay: Antifungal activity against Phytophthora infestans assessed as inhibition of zoospore release after 4 hrs; type: functional, organism-based; how it was run: as §1
# Bacillus thuringiensis = assay: Antibacterial activity against Bacillus thuringiensis at 2 mg/ml after 4 to 10 hrs by filter paper dispersion method; type: functional; details: read-out: IZ
# How it was run: (§2)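 Filter paper diffusion method. Activated bacteria suspended in sterile water, mixed into beef extract peptone medium, and 3 mL poured per 9 cm dish. 5 µL of 2 mg/mL compound applied to 6 mm paper discs in three parallels. Fosfomycin as positive control, solvent as negative control. Dried discs placed on medium and incubated 4-10 h at 37°C. Inhibition zone size and transparency recorded by crisscross method.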
# Phytophthora infestans [5] = assay: Potency index, ratio of azoxystrobin EC50 to test compound EC50 for Phytophthora infestans; type: functional
# [6] = Cytotoxicity against LPS-treated mouse BV2 cells assessed as cell viability after 24 hrs by SRB assay relative to control; type: cell-based, BV-2; set-up: concentration or dose not given beside the values; details: read-out: Activity
# How it was run: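 BV-2 cells pretreated with compound, then exposed to 1 µg/mL LPS for 24 h. Viability measured by SRB assay and expressed as % of control group. Mean ± SD of three independent experiments.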
# BV-2 = assay: Antiinflammatory activity in mouse BV2 cells assessed as inhibition of LPS-induced nitric oxide production after 24 hrs by Griess assay; type: functional, cell-based; details: BV-2, 24 h
# How it was run: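 BV-2 microglia plated at 1 × 10^5 cells/mL and grown 24 h. Cells pretreated with compound, then stimulated with 1 µg/mL LPS for another 24 h. Quercetin as positive control. Supernatant mixed with Griess reagent and absorbance read at 540 nm. IC50 reported as mean ± SD of three independent experiments.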
# Bacillus cereus = assay: Antibacterial activity against Bacillus cereus at 2 mg/ml after 4 to 10 hrs by filter paper dispersion method; type: functional; details: read-out: IZ; how it was run: as §2
# PC-12 = assay: Neurotogenic activity in NGF-induced rat PC12 cells assessed as neurite bearing cell levels at 20 uM after 48 hrs by inverted microscopic method (reference value: 0.77 +/- 0.13%); type: functional
# Staphylococcus aureus = assay: Antibacterial activity against Staphylococcus aureus at 2 mg/ml after 4 to 10 hrs by filter paper dispersion method; type: functional; details: read-out: IZ; how it was run: as §2
# [7] = tested on: Pectobacterium carotovorum; assay: Antibacterial activity against Erwinia caratovora at 2 mg/ml after 4 to 10 hrs by filter paper dispersion method; type: functional; details: read-out: IZ; how it was run: as §2
SMILES,inhibition at 100 µg/mL (Phytophthora infestans [3]) [%],EC50 (Phytophthora infestans [4]) [µg/mL],zone of inhibition at 2000 µg/mL (Bacillus thuringiensis) [mm],further results
O=C1CC[C@@H](C(=O)O)N1 [PIDOLIC ACID],98.8,7.85,17.5,EC50 (Phytophthora infestans [1]): 9.48 µg/mL; EC50 [2]: 10.8 µg/mL; zone of inhibition at 2000 µg/mL (Ralstonia solanacearum): 7.5 mm
O=C1CC[C@@H](C(=O)Oc2cccc3ccccc23)N1,98.5,1.21,–,Ratio EC50 (Phytophthora infestans [5]): 7
C=CCNC(=O)[C@@H]1CCC(=O)N1,49.3,–,11.5,viability at 24 h [6]: 95.4%; IC50 (BV-2): 9.1 µM; zone of inhibition at 2000 µg/mL (Bacillus cereus): 15 mm; Activity (PC-12): 14.962%
CCOC(=O)c1ccccc1OC(=O)[C@@H]1CCC(=O)N1,98.2,16.4,13,zone of inhibition at 2000 µg/mL (Ralstonia solanacearum): 5.5 mm; zone of inhibition at 2000 µg/mL (Staphylococcus aureus): 6.5 mm; zone of inhibition at 2000 µg/mL [7]: 11 mm
CCCCOC(=O)[C@@H]1CCC(=O)N1,99,11.2,–,–
CC1(C)S[C@@H]2[C@H](NC(=O)Cc3ccccc3)C(=O)N2[C@H]1C(=O)O [PENICILLIN G SODIUM],–,–,27,zone of inhibition at 2000 µg/mL (Ralstonia solanacearum): 24 mm; zone of inhibition at 2000 µg/mL (Staphylococcus aureus): 28 mm; zone of inhibition at 2000 µg/mL (Bacillus cereus): 25 mm; zone of inhibition at 2000 µg/mL [7]: 28 mm
O=C1CC[C@@H](C(=O)Oc2ccc(O)cc2)N1 [PIDOBENZONE],–,–,–,viability at 24 h [6]: 92.6%; zone of inhibition at 2000 µg/mL (Ralstonia solanacearum): 7 mm; zone of inhibition at 2000 µg/mL (Staphylococcus aureus): 6 mm; IC50 (BV-2): 4.5 µM; zone of inhibition at 2000 µg/mL (Bacillus cereus): 12 mm; Activity (PC-12): 15.443%
O=C1CC[C@@H](C(=O)NCCc2c[nH]c3ccccc23)N1,21.5,–,12,zone of inhibition at 2000 µg/mL [7]: 15 mm
CNC(=O)[C@@H]1CCC(=O)N1,1.17,–,12,–
CC(C)(C)NC(=O)[C@@H]1CCC(=O)N1,–,–,–,zone of inhibition at 2000 µg/mL (Bacillus cereus): 12 mm
CO/C=C(/C(=O)OC)c1ccccc1Oc1cc(Oc2ccccc2C#N)ncn1 [AZOXYSTROBIN],99.2,1.98,–,–
O=C1CC[C@@H](C(=O)Nc2ccccc2O)N1,33.7,–,–,–
Cc1cc(Cl)ccc1OC(=O)[C@@H]1CCC(=O)N1,39.8,–,–,viability at 24 h [6]: 91.1%; IC50 (BV-2): 19.4 µM
CN(C)C(=O)[C@@H]1CCC(=O)N1,44.3,–,–,–
C=CCOC(=O)[C@@H]1CCC(=O)N1,84.2,–,12,–
C#CCNC(=O)[C@@H]1CCC(=O)N1,–,–,9,viability at 24 h [6]: 89.5%; zone of inhibition at 2000 µg/mL (Staphylococcus aureus): 6 mm; IC50 (BV-2): 6 µM
Cc1ccc(C(C)C)c(OC(=O)[C@@H]2CCC(=O)N2)c1,13.2,–,–,–
CN1CCN(C(=O)[C@@H]2CCC(=O)N2)CC1,–,–,–,zone of inhibition at 2000 µg/mL (Bacillus cereus): 7 mm
O=C1CC[C@@H](C(=O)Oc2ccccc2[N+](=O)[O-])N1,96.3,8.58,–,–
O=c1c(O)c(-c2ccc(O)c(O)c2)oc2cc(O)cc(O)c12 [QUERCETIN],–,–,–,viability at 24 h [6]: 99.5%; IC50 (BV-2): 4.3 µM

SMILES,inhibition at 100 µg/mL (Phytophthora infestans [3]) [%],EC50 (Phytophthora infestans [4]) [µg/mL],zone of inhibition at 2000 µg/mL (Bacillus thuringiensis) [mm],further results
NC(=O)[C@@H]1CCC(=O)N1,13.6,–,8,zone of inhibition at 2000 µg/mL (Ralstonia solanacearum): 5.5 mm
O=C1CC[C@@H](C(=O)Oc2ccccc2)N1,98.3,19.5,–,–
O=C1CC[C@@H](C(=O)Nc2ccc(C(F)(F)F)cc2)N1,–,–,13,zone of inhibition at 2000 µg/mL (Bacillus cereus): 9.5 mm
CCOC(=O)[C@@H]1CCC(=O)N1,95.8,15.2,–,–
NNC(=O)[C@@H]1CCC(=O)N1,–,–,14,–
Nc1ccccc1NC(=O)[C@@H]1CCC(=O)N1,–,–,11.5,zone of inhibition at 2000 µg/mL (Bacillus cereus): 5.5 mm
N#Cc1ccccc1OC(=O)[C@@H]1CCC(=O)N1,98.3,9.62,14,zone of inhibition at 2000 µg/mL (Ralstonia solanacearum): 7 mm
CC(C)NC(=O)[C@@H]1CCC(=O)N1,–,–,10,zone of inhibition at 2000 µg/mL (Bacillus cereus): 5.5 mm
CCCCNC(=O)[C@@H]1CCC(=O)N1,17.8,–,7.5,–
CCCOC(=O)[C@@H]1CCC(=O)N1,95.1,12.4,–,–
Cc1ccccc1OC(=O)[C@@H]1CCC(=O)N1,48.6,–,–,–
O=C1CC[C@@H](C(=O)Oc2ccccc2Cl)N1,98.4,14.6,–,–
O=C1CC[C@@H](C(=O)Nc2ccc([N+](=O)[O-])cc2)N1,47.5,–,–,–
COC(=O)c1ccccc1NC(=O)[C@@H]1CCC(=O)N1,2.37,–,–,zone of inhibition at 2000 µg/mL (Ralstonia solanacearum): 10 mm; zone of inhibition at 2000 µg/mL (Staphylococcus aureus): 6 mm; zone of inhibition at 2000 µg/mL (Bacillus cereus): 6 mm; zone of inhibition at 2000 µg/mL [7]: 9 mm
COC(=O)[C@@H]1CCC(=O)N1,26.1,–,–,–
CC(C)OC(=O)[C@@H]1CCC(=O)N1,36.5,–,–,–
CC(C)COC(=O)[C@@H]1CCC(=O)N1,64.9,–,–,–
C#CCOC(=O)[C@@H]1CCC(=O)N1,–,–,–,zone of inhibition at 2000 µg/mL (Ralstonia solanacearum): 6 mm
O=C1CC[C@@H](C(=O)Oc2ccc(Cl)cc2)N1,98.1,1.44,–,Ratio EC50 (Phytophthora infestans [5]): 7
CCN(CC)C(=O)[C@@H]1CCC(=O)N1,35.8,–,–,zone of inhibition at 2000 µg/mL (Bacillus cereus): 10 mm; zone of inhibition at 2000 µg/mL [7]: 12 mm
